The text below walks through data of ChEMBL document CHEMBL1914377, “Preliminary finding on a new calcium channel entry blocker chemotype: 5,6-diamino-4-hydroxy-2-mercaptopyrimidine derivatives” (J Med Chem, 2011).

Structures are written as SMILES.

As a reminder, the inhibition is the percentage by which the read-out fell short of the control. A word on the EC50: it is the concentration that produces a half-maximal response. The term IC50 denotes the concentration that gives 50% inhibition. As a reminder, the EC30 is the concentration needed for an effect of 30%.

Assay [1] is described as follows: Cardiovascular activity in guinea pig spontaneously beating right atrium assessed as negative chronotropic activity by measuring decrease of atrial rate at 10^-4 M relative to control. Type of assay: functional. The settings on record: Cavia porcellus, Cardiac atrium.
Assay [2] in a line: Cardiovascular activity in guinea pig left atrium assessed as negative inotropic activity by measuring decrease of 1 Hz-induced tension. Format: functional, tissue-based. The settings on record: Cavia porcellus, Cardiac atrium. The essentials:
(§1)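 Log concentration–response curves fitted by probit analysis (Litchfield and Wilcoxon), n = 4–7. They were not calculated when the maximum effect was below 50%.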

Assay [3] is described as follows: Cardiovascular activity in guinea pig left atrium assessed as negative inotropic activity by measuring decrease of 1 Hz-induced tension at 10^-5 M relative to control. Format: functional. As to conditions: Cavia porcellus, Cardiac atrium.
Assay [4] concerns Aorta. The experiment in a line: Vasorelaxant activity in guinea pig K+-depolarized guinea pig aortic strip assessed as inhibition of calcium-induced contraction at 10^-4 M relative to control. Type of assay: functional. As to conditions: Cavia porcellus.
Assay [5] is described as follows: Vasorelaxant activity in guinea pig K+-depolarized guinea pig longitudinal smooth muscle assessed as inhibition of calcium-induced contraction. Format: functional, Cavia porcellus.
Assay [6] is described as follows: Vasorelaxant activity in guinea pig K+-depolarized guinea pig longitudinal smooth muscle assessed as inhibition of calcium-induced contraction at 10^-4 M relative to control. As to conditions: Cavia porcellus. Format: functional. The method, boiled down: (§2)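 Guinea-pig longitudinal smooth muscle depolarized with K+ (80 mM). Percent inhibition of calcium-induced contraction was measured at single concentrations of 10^-4 M, 5 × 10^-5 M or 10^-5 M. Results are mean ± SEM.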

The next assay relates to TT. The experiment in a line: Inhibition of T-type calcium channel expressed in human TT cells using Ba2+ as charge carrier at 10 uM by patch clamp electrophysiological assay relative to control. Format: cell-based. The method, boiled down: (§3)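 Whole-cell patch clamp with Ba2+ currents. L-type current was recorded in transfected CHO cells and T-type current in TT cells, whose only voltage-gated Ca2+ currents are T-type. The read-out was percent decrease in peak current, comparing the mean of five consecutive steady-state sweeps in control and in drug. Results are mean ± SEM, n = 5–7 cells per group.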

The subject of another assay is CHO. Kind of assay: Inhibition of L-type alpha9beta3alpha2/gamma4 calcium channel expressed in CHO cells using Ba2+ as charge carrier at 10 uM by patch clamp electrophysiological assay relative to control. Type of assay: cell-based. The method, boiled down:
as §3
Background: The patch-clamp technique gives a direct electrical read-out from membranes.

Assay [7] is described as follows: Cardiovascular activity in guinea pig spontaneously beating right atrium assessed as negative chronotropic activity by measuring decrease of atrial rate at 5 x 10^-5 M relative to control. Format: functional. As to conditions: Cavia porcellus, Cardiac atrium.
The nature of assay [8]: Cardiovascular activity in guinea pig spontaneously beating right atrium assessed as negative chronotropic activity by measuring decrease of atrial rate. Type of assay: functional. The settings on record: Cavia porcellus, Cardiac atrium. The method, boiled down:
as §1

The nature of assay [9]: Vasorelaxant activity in guinea pig K+-depolarized guinea pig longitudinal smooth muscle assessed as inhibition of calcium-induced contraction at 10^-5 M relative to control. Type of assay: functional. As to conditions: Cavia porcellus. The essentials:
as §2

Assay [10] in a line: Cardiovascular activity in guinea pig left atrium assessed as negative inotropic activity by measuring decrease of 1 Hz-induced tension at 5 x 10^-5 M relative to control. Format: functional. As to conditions: Cavia porcellus, Cardiac atrium.
In assay [11] the test system is Aorta. The experiment in a line: Vasorelaxant activity in guinea pig K+-depolarized guinea pig aortic strip assessed as inhibition of calcium-induced contraction. The settings on record: Cavia porcellus. Type of assay: functional, tissue-based. The essentials: as §1
A short description of assay [12]: Cardiovascular activity in guinea pig left atrium assessed as negative inotropic activity by measuring decrease of 1 Hz-induced tension at 10^-4 M relative to control. Format: functional. As to conditions: Cavia porcellus, Cardiac atrium.
Assay [13] in a line: Vasorelaxant activity in guinea pig K+-depolarized guinea pig longitudinal smooth muscle assessed as inhibition of calcium-induced contraction at 5 x 10^-5 M relative to control. Type of assay: functional. As to conditions: Cavia porcellus. The essentials:
as §2

Assay [14] deals with Aorta. The experiment in a line: Vasorelaxant activity in guinea pig K+-depolarized guinea pig aortic strip assessed as inhibition of calcium-induced contraction at 5 x 10^-5 M relative to control. As to conditions: Cavia porcellus. Type of assay: functional.
Assay [15] is described as follows: Cardiovascular activity in guinea pig spontaneously beating right atrium assessed as negative chronotropic activity by measuring decrease of atrial rate at 10^-5 M relative to control. Type of assay: functional. As to conditions: Cavia porcellus, Cardiac atrium.
The nature of assay [16]: Cardiovascular activity in guinea pig left atrium assessed as negative inotropic activity by measuring decrease of 1 Hz-induced tension at 5 x 10^-6 M relative to control. Format: functional. As to conditions: Cavia porcellus, Cardiac atrium.
Assay [17] in a line: Cardiovascular activity in guinea pig left atrium assessed as negative inotropic activity by measuring decrease of 1 Hz-induced tension in presence of adenosine A1 receptor antagonist DPCPX. The settings on record: Cavia porcellus, Cardiac atrium. Type of assay: functional, tissue-based. The essentials: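 Negative inotropic concentration–response determined in the presence of the A1 antagonist DPCPX at 1 μM.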

As to `CCOc1nc(SCCOC)nc(NC(C)=O)c1N(CCOC)CCOC`, the values for the inhibition at 100 µM (in assay [1]; in the assay on Aorta [4]) were 3% and 10%, respectively. The EC50 in assay [2] came to 620 nM. The inhibition at 10 µM in [3] was found to be 80%.
As for `CCn1c(SCCOC)nc(N)c(N(CCOC)CCOC)c1=O`, the IC50 in assay [5] came out at 21500 nM. Moreover, the inhibition at 100 µM in assay [1] came to 11%; in the assay with Aorta [4], 33%. In addition, the inhibition in assay [6] is 60%; in the assay with TT, 24.7%; in the assay with CHO, 52%. Moreover, the EC50 in [2] was 230 nM. Also, the inhibition at 10 µM in assay [3] came to 76%.
As for `CCn1c(SCc2ccccc2)nc(NC(C)=O)c(N(Cc2ccccc2)Cc2ccccc2)c1=O`, in assay [5], the IC50 came to 1480 nM. For the same molecule, the inhibition was 15.2% in the assay with TT, 58% in the assay on CHO and 90% in [9]. Moreover, the EC50 in assay [2] stood at 290 nM. In addition, the inhibition at 50 µM in assay [7] stood at 72%; in assay [10], 66%. The inhibition at 100 µM with Aorta [4] was found to be 25%. In addition, the EC30 in assay [8] came to 14100 nM.
On to `CCCSc1nc(N)c(N(CCC)CCC)c(=O)[nH]1`, for which the IC50 in assay [5] was determined as 13900 nM; in the assay on Aorta [11] it was 14900 nM. In addition, the EC50 in [2] was found to be 1960 nM. Also, the inhibition at 50 µM in assay [7] turned out to be 39%. For the same molecule, the inhibition at 100 µM was determined as 54% in the assay on Aorta [4] and 87% in [12]. In [13], the inhibition was determined as 87%.
With `Nc1nc(SCc2ccccc2)[nH]c(=O)c1N(Cc1ccccc1)Cc1ccccc1`, the inhibition at 100 µM in [1] was 80%; in assay [12], 60%. Moreover, the EC50 in assay [2] was determined as 3160 nM. Besides, the inhibition at 50 µM in the assay on Aorta [14] came to 2%. Moreover, in [8], the EC30 worked out at 8630 nM.
For the molecule `CCCSc1nc(N)c(N(CCC)CCC)c(=O)n1CC`, in [5], the IC50 was found to be 3390 nM. Besides, the inhibition was 35.3% with TT, 54% in the assay with CHO and 93% in assay [13]. In addition, in assay [2], the EC50 amounted to 600 nM. In addition, the inhibition at 10 µM in assay [3] amounted to 56%. In [7], the inhibition at 50 µM amounted to 22%. The inhibition at 100 µM in the assay on Aorta [4] came out at 28%.
With `CCOc1nc(SCCOC)nc(N)c1N(CCOC)CCOC`, the inhibition at 100 µM in assay [1] turned out to be 45%; with Aorta [4], 22%. Also, in assay [2], the EC50 is 310 nM. Further, the inhibition at 50 µM in assay [10] is 79%.
In the case of `COCCSc1nc(NC(C)=O)c(N(CCOC)CCOC)c(=O)[nH]1`, the EC50 in assay [2] came out at 960 nM. The inhibition at 50 µM in assay [7] came to 6%. Moreover, the results for the inhibition at 100 µM (in the assay on Aorta [4]; in assay [12]) were 2% and 90%, respectively.
For `CC(=O)Nc1nc(SCc2ccccc2)[nH]c(=O)c1N(Cc1ccccc1)Cc1ccccc1`, the inhibition at 100 µM in [1] was found to be 95%; with Aorta [4], 31%; in [12] it was 90%. In assay [2], the EC50 worked out at 1410 nM. In addition, the EC30 in assay [8] is 6790 nM.
Take `CCOc1nc(SCc2ccccc2)nc(NC(C)=O)c1N(Cc1ccccc1)Cc1ccccc1`: in assay [1], the inhibition at 100 µM was 44%. The EC50 in assay [2] was found to be 270 nM. The inhibition at 10 µM in [3] came out at 64%. Besides, the inhibition at 50 µM with Aorta [14] is 20%.
Take `CCCSc1nc(NC(C)=O)c(N(CCC)CCC)c(OCC)n1`: in assay [2], the EC50 came out at 1000 nM. Besides, in assay [15], the inhibition at 10 µM turned out to be 2%. In the assay on Aorta [4], the inhibition at 100 µM was 23%. The inhibition at 50 µM in assay [10] was 71%.
For the molecule `CCn1c(SCCOC)nc(NC(C)=O)c(N(CCOC)CCOC)c1=O`, the IC50 in assay [5] is 23800 nM. Moreover, the figures for the inhibition at 100 µM (in [1]; with Aorta [4]; in [12]) were 2%, 2% and 81%, respectively. Also, the figures for the inhibition (in assay [6]; in the assay on TT; in the assay with CHO) were 91%, 12.3% and 37%, respectively. Besides, the concentration for a half-maximal effect (EC50) in assay [2] came out at 770 nM.
Consider `CCCSc1nc(NC(C)=O)c(N(CCC)CCC)c(=O)[nH]1`, for which the EC50 in assay [2] amounted to 280 nM. In addition, in [16], the inhibition at 5 µM was determined as 62%. For the same molecule, in assay [15], the inhibition at 10 µM worked out at 7%. The inhibition at 100 µM in the assay with Aorta [4] amounted to 30%.
Take `COCCSc1nc(N)c(N(CCOC)CCOC)c(=O)[nH]1`: the EC50 in assay [2] was 340 nM. Moreover, the inhibition at 10 µM is 93% in [3] and 13% in assay [15]. In the assay with Aorta [4], the inhibition at 100 µM is 10%.
In the case of `CCCSc1nc(N)c(N(CCC)CCC)c(OCC)n1`, the IC50 in assay [5] came to 10700 nM. The inhibition at 100 µM in assay [1] was determined as 27%; in the assay with Aorta [4], 16%. Besides, in [6], the inhibition came to 83%. Further, the EC50 in assay [2] was determined as 150 nM. The inhibition at 10 µM in assay [3] turned out to be 68%.
Consider `CCOc1nc(SCc2ccccc2)nc(N)c1N(Cc1ccccc1)Cc1ccccc1`, for which the inhibition at 100 µM was determined as 33% in assay [1] and 62% in [12]. The EC50 in assay [2] worked out at 1490 nM. In addition, in the assay with Aorta [14], the inhibition at 50 µM stood at 2%.
For `CCn1c(SCc2ccccc2)nc(N)c(N(Cc2ccccc2)Cc2ccccc2)c1=O`, the concentration for half-maximal inhibition (IC50) in assay [5] was found to be 2910 nM. The inhibition at 100 µM in assay [1] is 63%; in the assay with Aorta [4] it was 7%; in assay [12], 56%. Further, the inhibition in [6] was found to be 94%; in the assay with TT, 11.9%; in the assay with CHO it was 60.7%. Besides, the values for the EC50 in assay [17] and in assay [2] were 500 nM and 450 nM, respectively. Moreover, the EC30 in [8] came to 18100 nM.
Turning to `CCCSc1nc(NC(C)=O)c(N(CCC)CCC)c(=O)n1CC`, the IC50 in [5] came out at 4860 nM. Further, the inhibition with TT amounted to 22.3%; in the assay on CHO, 56%; in assay [9] it was 72%. Besides, the EC50 in assay [2] amounted to 530 nM. The inhibition at 50 µM in [7] was found to be 13%; in the assay with Aorta [14] it was 13%; in [10], 60%.
